Source: ChEMBL document CHEMBL4118286, “Design, synthesis and evaluation of novel bivalent β-carboline derivatives as multifunctional agents for the treatment of Alzheimer's disease” (Bioorg Med Chem, 2018)
The source made the active and inactive calls. The calls are words filed in the database; no cut-off is given here.

What was measured:
Acetylcholinesterase = Acetylcholinesterase (Electrophorus electricus, UniProt O42275); experiment: Inhibition of electric eel AChE using acetylthiocholine iodide as substrate preincubated for 2 mins followed by substrate addition and measured after 2 mins by Ellman's method
Sequence of Acetylcholinesterase (O42275 whole entry): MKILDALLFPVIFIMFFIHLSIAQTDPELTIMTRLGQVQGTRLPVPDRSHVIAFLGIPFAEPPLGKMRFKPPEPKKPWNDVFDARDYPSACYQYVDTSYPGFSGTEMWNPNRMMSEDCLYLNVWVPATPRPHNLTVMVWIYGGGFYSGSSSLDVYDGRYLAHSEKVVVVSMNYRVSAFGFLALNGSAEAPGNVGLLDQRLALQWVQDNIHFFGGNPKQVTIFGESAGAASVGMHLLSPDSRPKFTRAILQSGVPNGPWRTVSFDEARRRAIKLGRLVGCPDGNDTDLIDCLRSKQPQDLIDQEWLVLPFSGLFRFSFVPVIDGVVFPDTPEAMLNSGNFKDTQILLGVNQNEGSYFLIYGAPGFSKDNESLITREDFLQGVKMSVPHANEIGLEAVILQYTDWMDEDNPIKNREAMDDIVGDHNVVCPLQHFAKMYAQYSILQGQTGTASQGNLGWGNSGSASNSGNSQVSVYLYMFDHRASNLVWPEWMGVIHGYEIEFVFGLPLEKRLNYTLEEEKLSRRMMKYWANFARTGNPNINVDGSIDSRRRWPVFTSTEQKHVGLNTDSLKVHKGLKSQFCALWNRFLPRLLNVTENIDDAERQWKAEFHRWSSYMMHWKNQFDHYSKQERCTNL

[1] = Selectivity index, ratio of IC50 for electric eel AChE to IC50 for equine serum BChE
How it was run: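 Electric eel AChE (Type VI-S) and equine serum BuChE (Type VI-S) were each assayed by the Ellman method, with IC50 as mean ± SEM of three experiments. Selectivity index was calculated as IC50(AChE)/IC50(BuChE).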

Cholinesterase = Cholinesterase (Equus caballus, UniProt P81908); experiment: Inhibition of equine serum BChE using butyrylthiocholine iodide as substrate preincubated for 2 mins followed by substrate addition and measured after 2 mins by Ellman's method
Sequence of Cholinesterase (P81908 whole entry): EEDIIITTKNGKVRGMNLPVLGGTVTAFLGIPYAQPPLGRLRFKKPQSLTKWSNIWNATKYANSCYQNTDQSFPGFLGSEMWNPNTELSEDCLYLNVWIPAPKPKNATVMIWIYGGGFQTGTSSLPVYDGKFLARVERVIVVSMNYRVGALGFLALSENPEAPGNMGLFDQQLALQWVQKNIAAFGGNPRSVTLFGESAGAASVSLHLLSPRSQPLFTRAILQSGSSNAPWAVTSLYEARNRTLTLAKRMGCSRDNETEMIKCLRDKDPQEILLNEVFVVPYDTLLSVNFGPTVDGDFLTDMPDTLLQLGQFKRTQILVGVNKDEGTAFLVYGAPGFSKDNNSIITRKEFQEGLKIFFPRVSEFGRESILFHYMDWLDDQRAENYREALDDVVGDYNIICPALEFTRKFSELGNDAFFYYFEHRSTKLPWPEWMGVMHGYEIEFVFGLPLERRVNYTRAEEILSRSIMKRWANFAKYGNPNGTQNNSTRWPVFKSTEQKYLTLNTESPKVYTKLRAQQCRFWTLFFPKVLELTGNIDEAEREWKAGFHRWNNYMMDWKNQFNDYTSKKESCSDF
How it was run: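 Equine serum BuChE (Type VI-S) inhibition measured by the Ellman method. IC50 is the inhibitor concentration giving 50% enzyme inactivation, reported as mean ± SEM of three experiments.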

[2] = target: Amyloid-beta precursor protein (Homo sapiens) (UniProt P05067); experiment: Inhibition of self-induced human amyloid beta (1 to 42) aggregation at 25 uM after 24 hrs by thioflavin-T based fluorescence assay relative to control
Sequence of Amyloid-beta precursor protein (Homo sapiens) (P05067 whole entry): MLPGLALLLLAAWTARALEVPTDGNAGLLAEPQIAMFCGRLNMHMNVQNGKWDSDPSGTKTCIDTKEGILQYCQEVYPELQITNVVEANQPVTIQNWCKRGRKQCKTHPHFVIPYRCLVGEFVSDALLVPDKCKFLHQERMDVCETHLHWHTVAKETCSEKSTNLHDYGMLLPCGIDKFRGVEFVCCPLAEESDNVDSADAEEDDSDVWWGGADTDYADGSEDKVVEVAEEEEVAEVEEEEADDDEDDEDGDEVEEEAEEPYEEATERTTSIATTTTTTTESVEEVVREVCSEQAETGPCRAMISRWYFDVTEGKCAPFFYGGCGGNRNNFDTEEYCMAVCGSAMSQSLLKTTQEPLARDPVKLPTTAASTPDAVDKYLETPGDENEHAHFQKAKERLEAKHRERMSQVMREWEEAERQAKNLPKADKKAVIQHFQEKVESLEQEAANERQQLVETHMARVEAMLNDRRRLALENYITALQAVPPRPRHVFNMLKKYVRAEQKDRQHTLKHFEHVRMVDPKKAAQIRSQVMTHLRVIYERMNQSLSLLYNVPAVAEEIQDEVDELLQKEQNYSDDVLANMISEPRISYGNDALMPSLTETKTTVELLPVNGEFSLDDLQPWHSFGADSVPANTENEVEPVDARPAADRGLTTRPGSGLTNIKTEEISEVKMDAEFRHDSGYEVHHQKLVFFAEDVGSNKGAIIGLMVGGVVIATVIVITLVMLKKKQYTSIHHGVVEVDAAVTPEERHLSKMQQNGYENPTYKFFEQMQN
How it was run: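 Thioflavin T fluorescence assay of self-induced Aβ1-42 aggregation, with test compound present at 25 μM and resveratrol as the positive control. Inhibition is given in percent as mean ± SD of at least three independent experiments.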

[3] = Neurotoxicity against human SH-SY5Y cells assessed as cell viability at 1 uM after 24 hrs by MTT assay relative to control; assay type: toxicity, cell-based; conditions: read-out: Activity
How it was run: (§1)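 Cytotoxicity assay: SH-SY5Y cells were incubated with compound at 1, 2.5, 5 or 10 μM for 24 h. Viability was determined by MTT and expressed as percent of control, mean ± SD of 3 independent experiments.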

[4] = Neurotoxicity against human SH-SY5Y cells assessed as cell viability at 5 uM after 24 hrs by MTT assay relative to control; assay type: toxicity, cell-based; conditions: read-out: Activity; how it was run: as §1
[5] = Neurotoxicity against human SH-SY5Y cells assessed as cell viability at 10 uM after 24 hrs by MTT assay relative to control; assay type: toxicity, cell-based; conditions: read-out: Activity; how it was run: as §1
SH-SY5Y [6] = experiment: Neuroprotective activity against amyloid beta (1 to 42)-induced neurodegeneration in human SH-SY5Y cells assessed as cell viability at 1 uM after 48 hrs by MTT assay (reference value: 54.2%); assay type: functional; conditions: read-out: Activity
How it was run: (§2)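 SH-SY5Y neuroblastoma cells were exposed to Aβ1-42 (30 μM) for 48 h, with or without compound at 1 or 5 μM. Viability was measured by MTT assay against Aβ1-42-only and untreated controls. Data are mean ± SEM of three experiments, each run in triplicate.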

SH-SY5Y [7] = experiment: Neuroprotective activity against amyloid beta (1 to 42)-induced neurodegeneration in human SH-SY5Y cells assessed as cell viability at 5 uM after 48 hrs by MTT assay (reference value: 54.2%); assay type: functional; conditions: read-out: Activity; how it was run: as §2
[8] = Neurotoxicity against human SH-SY5Y cells assessed as cell viability at 2.5 uM after 24 hrs by MTT assay relative to control; assay type: toxicity, cell-based; conditions: read-out: Activity; how it was run: as §1
SH-SY5Y [9] = experiment: Neuroprotective activity against okadaic acid-induced cell death in human SH-SY5Y cells assessed as cell viability at 1 uM after 24 hrs by MTT assay (reference value: 53.1%); assay type: functional; conditions: read-out: Activity
SH-SY5Y [10] = experiment: Neuroprotective activity against H2O2-induced oxidative stress in human SH-SY5Y cells assessed as cell viability at 5 uM after 24 hrs by MTT assay (reference value: 57.2%); assay type: functional; conditions: read-out: Activity
How it was run: (§3)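 SH-SY5Y cells were treated with H₂O₂ (300 μM) for 24 h, with compound (1 or 5 μM) co-treated. Viability was read by MTT and compared with H₂O₂-only and untreated controls. Data are mean ± SEM of three experiments, each run in triplicate.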

SH-SY5Y [11] = experiment: Neuroprotective activity against H2O2-induced oxidative stress in human SH-SY5Y cells assessed as cell viability at 1 uM after 24 hrs by MTT assay (reference value: 57.2%); assay type: functional; conditions: read-out: Activity; how it was run: as §3
SH-SY5Y [12] = experiment: Neuroprotective activity against okadaic acid-induced cell death in human SH-SY5Y cells assessed as increase in cell viability at 1 uM after 24 hrs by MTT assay; assay type: functional, cell-based
SH-SY5Y [13] = experiment: Neuroprotective activity against amyloid beta (1 to 42)-induced neurodegeneration in human SH-SY5Y cells assessed as increase in cell viability at 1 uM after 48 hrs by MTT assay; assay type: functional, cell-based; how it was run: as §2
SH-SY5Y [14] = experiment: Neurotoxicity against human SH-SY5Y cells assessed as decrease in cell viability at 1 to 10 uM after 24 hrs by MTT assay; assay type: toxicity, cell-based; how it was run: as §1
[15] = target: Cholinesterase (Equus caballus) (UniProt P81908); experiment: Potency index, ratio of donepezil IC50 to compound IC50 for equine serum BChE
Sequence of Cholinesterase (Equus caballus) (P81908 whole entry): as the sequence (P81908 whole entry) above

SH-SY5Y [16] = experiment: Neuroprotective activity against amyloid beta (1 to 42)-induced neurodegeneration in human SH-SY5Y cells assessed as increase in cell viability at 1 to 5 uM after 48 hrs by MTT assay; assay type: functional, cell-based; how it was run: as §2

Structure (SMILES)	IC50 (Acetylcholinesterase)	Ratio IC50 [1]	IC50 (Cholinesterase)	IC50 (Acetylcholinesterase; read-out: IC50) [µM]	inhibition [2]	IC50 (Cholinesterase; read-out: IC50) [µM]	also measured
COC(=O)c1cc2c3ccccc3n(CCCCN3CCN(CCCCn4c5ccccc5c5cc(C(=O)OC)nc(-c6ccccc6)c54)CC3)c2c(-c2ccccc2)n1	Not Active	inactive	Not Active				
COC(=O)c1cc2c3ccccc3n(CCCN(C)CCN(C)CCCn3c4ccccc4c4cc(C(=O)OC)nc(C)c43)c2c(C)n1		6.4		99.1	inactive	15.4	
COC(=O)C1Cc2c([nH]c3ccccc23)C(C)N1C(=O)CCN1CCN(CCC(=O)N2C(C(=O)OC)Cc3c([nH]c4ccccc34)C2C)CC1 (centres undefined)				19.9	65.6%		viability at 24 h, 1 µM [3]: 103%; viability at 24 h, 5 µM [4]: 102%; viability at 24 h, 10 µM [5]: 90.9%; viability at 1 µM (SH-SY5Y [6]): 95.4%; viability at 5 µM (SH-SY5Y [7]): 85.4%; viability at 24 h, 2.5 µM [8]: 99.9%; viability at 1 µM (SH-SY5Y [9]): 97.1%; viability at 5 µM (SH-SY5Y [10]): 76%; viability at 1 µM (SH-SY5Y [11]): 82.2%
COC(=O)C1Cc2c([nH]c3ccccc23)CN1C(=O)CN1CCN(CC(=O)N2Cc3[nH]c4ccccc4c3CC2C(=O)OC)CC1 (centres undefined)	Not Active	inactive	Not Active				
COC(=O)C1Cc2c([nH]c3ccccc23)C(c2ccccc2)N1C(=O)CCCN1CCN(CCCC(=O)N2C(C(=O)OC)Cc3c([nH]c4ccccc34)C2c2ccccc2)CC1 (centres undefined)	Not Active	inactive	Not Active				
COC(=O)c1cc2c([nH]c3ccccc32)c(C)n1	Not Active	inactive	Not Active				
COC(=O)C1Cc2c([nH]c3ccccc23)C(C)N1C(=O)CCN(C)CCN(C)CCC(=O)N1C(C(=O)OC)Cc2c([nH]c3ccccc23)C1C (centres undefined)		10.6		18	82.7%	1.7	viability at 24 h, 1 µM [3]: 106%; viability at 24 h, 5 µM [4]: 92.4%; Activity (SH-SY5Y [12]): Active; Activity (SH-SY5Y [13]): Active; viability at 24 h, 2.5 µM [8]: 92.8%; viability at 5 µM (SH-SY5Y [10]): 42.1%; viability at 1 µM (SH-SY5Y [11]): 100%
COC(=O)C1Cc2c([nH]c3ccccc23)C(C)N1C(=O)CCCN1CCN(CCCC(=O)N2C(C(=O)OC)Cc3c([nH]c4ccccc34)C2C)CC1 (centres undefined)		15.8		44.2	85.7%	2.8	viability at 24 h, 1 µM [3]: 98.6%; viability at 24 h, 5 µM [4]: 101%; viability at 24 h, 10 µM [5]: 90.8%; Activity (SH-SY5Y [13]): Active; viability at 24 h, 2.5 µM [8]: 99.1%; viability at 1 µM (SH-SY5Y [9]): 101%; viability at 5 µM (SH-SY5Y [10]): 85.5%; viability at 1 µM (SH-SY5Y [11]): 90.4%
COC(=O)C1Cc2c([nH]c3ccccc23)CN1C(=O)CCN(C)CCN(C)CCC(=O)N1Cc2[nH]c3ccccc3c2CC1C(=O)OC (centres undefined)		0.9		25.4	59.2%	27	
COC(=O)C1Cc2c([nH]c3ccccc23)CN1 (centres undefined)	Not Active	inactive	Not Active				
COC(=O)C1Cc2c([nH]c3ccccc23)C(c2ccccc2)N1C(=O)CCN1CCN(CCC(=O)N2C(C(=O)OC)Cc3c([nH]c4ccccc34)C2c2ccccc2)CC1 (centres undefined)		85.6		488	41.9%	5.7	
COC(=O)C1Cc2c([nH]c3ccccc23)C(C)N1C(=O)CN(C)CCN(C)CC(=O)N1C(C(=O)OC)Cc2c([nH]c3ccccc23)C1C (centres undefined)		4.3		39.8	72.3%	9	Activity (SH-SY5Y [14]): Toxic
COC(=O)C1Cc2c([nH]c3ccccc23)C(c2ccccc2)N1 (centres undefined)	Not Active	inactive	Not Active				
COC(=O)c1cc2c3ccccc3n(CCCN3CCN(CCCn4c5ccccc5c5cc(C(=O)OC)nc(C)c54)CC3)c2c(C)n1		16		11.2	inactive	0.7	Ratio IC50 [15]: 4; Activity (SH-SY5Y [14]): Toxic
COC(=O)C1Cc2c([nH]c3ccccc23)C(C)N1 (centres undefined)	Not Active	inactive	Not Active				
COC(=O)c1cc2c3ccccc3n(CCCCN(C)CCN(C)CCCCn3c4ccccc4c4cc(C(=O)OC)nc(C)c43)c2c(C)n1		6.4		9.6	65.5%	1.5	Activity (SH-SY5Y [14]): Toxic
COC(=O)c1cc2c3ccccc3n(CCCN3CCN(CCCn4c5ccccc5c5cc(C(=O)OC)nc(-c6ccccc6)c54)CC3)c2c(-c2ccccc2)n1	Not Active	inactive	Not Active				
COC(=O)c1cc2c3ccccc3n(CCCCN3CCN(CCCCn4c5ccccc5c5cc(C(=O)OC)nc(C)c54)CC3)c2c(C)n1		1.2		11.6	inactive	9.7	
COC(=O)C1Cc2c([nH]c3ccccc23)C(c2ccccc2)N1C(=O)CN(C)CCN(C)CC(=O)N1C(C(=O)OC)Cc2c([nH]c3ccccc23)C1c1ccccc1 (centres undefined)		4.4		64	65.1%	14.6	
COC(=O)C1Cc2c([nH]c3ccccc23)C(C)N1C(=O)CN1CCN(CC(=O)N2C(C(=O)OC)Cc3c([nH]c4ccccc34)C2C)CC1 (centres undefined)	Not Active	inactive			50.8%	20.9	
COC(=O)c1cc2c3ccccc3n(CCCN(C)CCN(C)CCCn3c4ccccc4c4cc(C(=O)OC)nc(-c5ccccc5)c43)c2c(-c2ccccc2)n1		184		147	25.4%	0.8	viability at 24 h, 1 µM [3]: 98.2%; viability at 24 h, 5 µM [4]: 93.7%; viability at 24 h, 2.5 µM [8]: 93.2%; Activity (SH-SY5Y [16]): inactive
COC(=O)c1cc2c3ccccc3n(CCCCN(C)CCN(C)CCCCn3c4ccccc4c4cc(C(=O)OC)nc(-c5ccccc5)c43)c2c(-c2ccccc2)n1		8.7		15.7	71.5%	1.8	Activity (SH-SY5Y [14]): Toxic
COC(=O)c1cc2c([nH]c3ccccc32)c(-c2ccccc2)n1	Not Active	inactive	Not Active				
